The results in this text go back to ChEMBL document CHEMBL4513216, “Probing the Open Global Health Chemical Diversity Library for Multistage-Active Starting Points for Next-Generation Antimalarials” (ACS Infect Dis, 2020).

The series in a line: Toxicity liver stage against HepG2, at 10uM. The conditions noted are these: human, HepG2-A16-CD81EGFP cells; read-out: INHIBITION
Also on record: test concentration 10 uM, cell line HepG2-A16-CD81EGFP. Type of series: cell-based. The essentials:
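Uninfected HepG2-A16-CD81EGFP cells, 3 × 10^3 per well, 1536-well, plated on prespotted compound at 10 μM final, parasite-free screening media added to match infected plates; puromycin 10 μM positive, DMSO 0.5% negative; run in parallel with 48 h PbLuc assay at 37 °C, 5% CO2; viability by CellTiter-Glo luminescence, normalized to controls.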
Take `CCn1cc(NC(=O)NCC(c2ccsc2)N(C)C)cn1` (configuration not stated): the cytotoxicity at 10 µM was -8.01%.

As to `CN(C)C(=O)c1cncnc1-c1ccc(CNC(=O)C2CC2)cc1`, the cytotoxicity at 10 µM is 2.33%. With `Cc1ccccc1CC1(CO)CCCN(c2ncncc2C(C)C)C1` (configuration not stated) the figure was -22.2%; with `CCn1c(C2CCCN(Cc3ccc4ccccc4n3)C2)nn(C)c1=O` (configuration not stated), 0.687%. On to `c1ccc(-c2nc(CN3CCn4c(nnc4C4CC4)C3)no2)cc1`, for which the cytotoxicity at 10 µM is -3.47%. On to `CN1CCN(c2ncnc3c2CCN(S(=O)(=O)C2CC2)CC3)CC1`, for which the cytotoxicity at 10 µM is -112%. Regarding `COc1ccc(CCNC2CCCN(Cc3noc(C)n3)C2)cc1` (configuration not stated), the cytotoxicity at 10 µM was -5.98%. For `O=C(NCc1nncn1C1CC1)c1ccc(F)c(COCC2CC2)c1` the value was 10.2%. `O=C(CN1C(=O)CCCc2sccc21)NC1CCc2nccn2C1` (configuration not stated): the cytotoxicity at 10 µM was 9.29%. For the compound `CCCOc1ccc(Cl)cc1C(=O)N1CCC(n2cncn2)CC1`, the cytotoxicity at 10 µM is 2.93%. As for `CCN(C(C)=O)c1nc(CN2CCN(c3nccs3)CC2)cs1`, the cytotoxicity at 10 µM was -6.01%. Regarding `CN(c1cccnc1N1CCCC1)S(=O)(=O)c1cccs1`, the cytotoxicity at 10 µM amounted to 20.4%.

Take `COc1ccc(OCC(=O)NC(C)c2ccc(F)cc2)c(C(=O)O)c1` (configuration not stated): the cytotoxicity at 10 µM is 2.89%. With `Cc1nn(C)c2nc3c(c(C(=O)/N=c4\[nH]nc(C(C)C)s4)c12)CCC3` the figure was -2.25%. With `Cc1ncc(CNc2cnccc2CO)s1` the figure was -24.7%; with `CS(=O)(=O)NC[C@H]1Cn2c(-c3ccc(Cl)cc3)cnc2CO1`, -3.58%; with `CCN(C(=O)c1cc(C)nc2ccccc12)C1CC(=O)NC1=O` (configuration not stated), 3.04%. For `CC(C)c1nn(C)c(N(C)C)c1CNCc1cscn1` the value was -5.54%. In the case of `CCC[C@@H]1CN(C(=O)c2c(F)ccc(OC)c2F)C[C@H]1C(=O)O`, the cytotoxicity at 10 µM came out at 0.542%.

With `CC(C)Cn1ncc(C(=O)O)c1C1CC1`, the cytotoxicity at 10 µM is -14%. With `COc1ccc(C[C@H]2CN(c3cc(OC)ncn3)CC[C@@H]2OC)cc1` the figure was 50%. Take `COc1ccc(N2CCN(C(=O)CCCc3cn[nH]c3)CC2=O)cc1`: the cytotoxicity at 10 µM is -9.9%. For the compound `COc1ccc(CCc2nnc(NC(=O)C3CC34CCC4)s2)cc1OC` (configuration not stated), the cytotoxicity at 10 µM was -0.095%. Take `CC(C)(C)C(=O)N1C[C@@H](F)[C@@H](OCc2nc3ccccc3o2)C1`: the cytotoxicity at 10 µM came out at 3.33%. In the case of `CC(C)CNC(=O)Cc1cnc(-n2cccc2)s1`, the cytotoxicity at 10 µM is -3.66%. Take `Cc1cc(C)nc(Nc2cncc(C3CCCN(S(C)(=O)=O)C3)n2)n1` (configuration not stated): the cytotoxicity at 10 µM was -16.1%. In the case of `CC(C)N1CCCC(CNC(=O)Cc2csc(-c3cccnc3)n2)C1` (configuration not stated), the cytotoxicity at 10 µM was -51.5%. For `COc1ccccc1CC(=O)N(CCN1CCOCC1)Cc1ccco1` the value was 2.91%. On to `COc1ccc2c(c1)nc1n2[C@@H](CN(C2CCC2)C2CCC2)COC1`, for which the cytotoxicity at 10 µM was determined as 5.96%. Consider `O=C(c1csnn1)N1CCc2ccccc21`, for which the cytotoxicity at 10 µM amounted to 5.35%.

Turning to `CC(=O)N1CCC(c2nccnc2-c2ccc(F)c(F)c2)CC1`, the cytotoxicity at 10 µM was -19.1%.

For `Cc1cccc(CN(C(=O)CS(C)(=O)=O)C(C)C)c1`, the cytotoxicity at 10 µM turned out to be 1.68%. Consider `O=C(NCC1CC1)C1CN(C(=O)c2ccnnc2)CC12CCOCC2` (configuration not stated), for which the cytotoxicity at 10 µM is 8.21%. For `CCOCC1CC2(CCN(C(=O)c3ccccc3F)CC2)CO1` (configuration not stated) the value was 2.26%; for `CCCc1nnc(N2CCC3(CCC(=O)N(C)C3)CC2)o1`, 3.96%; for `c1ncc(-c2ccc(C3CNCCO3)nc2)cn1` (configuration not stated), -5.33%. `Cc1nc(N2CCN(C(=O)c3ccsc3)CC2)c2cnn(C)c2n1`: the cytotoxicity at 10 µM is -10.6%. On to `CN1C(=O)CCc2cc(NC(=O)C3CCCC3)ccc21`, for which the cytotoxicity at 10 µM was -9.79%.

Regarding `CC(C)c1nc(CCN(C)C(=O)C2COc3ccccc3C2)no1` (configuration not stated), the cytotoxicity at 10 µM stood at 4.31%. With `CC(=O)NCCNC(=O)c1sccc1Br`, the cytotoxicity at 10 µM worked out at 4.2%. For `O=C(NCC(O)COc1ccc(F)cc1)C1(c2ccc(F)cc2)CC1` (configuration not stated) the value was 2.71%; for `CCN(Cc1ccco1)C(C)c1nc(C(C)C)no1` (configuration not stated), 15.6%; for `O=C(C1=CCCC1)N1CCC[C@]2(C[C@@H](Oc3ncccc3F)CO2)C1`, -15.5%. As for `Cn1cc(CN2CC[C@@H]3[C@@H](CO[C@H]3CNC(=O)c3ccco3)C2)cn1`, the cytotoxicity at 10 µM was -142%. For the compound `CCCn1ccnc1CN1CCCC1c1ccccn1` (configuration not stated), the cytotoxicity at 10 µM is -7.25%. On to `CC(=O)N1CCCN(C(=O)NCCCc2cn[nH]c2C)CC1`, for which the cytotoxicity at 10 µM was -9.67%. In the case of `O=C(Cc1ccccc1)N1CCN(Cc2noc(C3CC3)n2)CC1`, the cytotoxicity at 10 µM came to 1.15%. Regarding `c1cc(-c2n[nH]cc2-c2ccnc(N3CCCCCC3)n2)ccn1`, the cytotoxicity at 10 µM is -0.252%.

`Cc1cccn2c(=O)cc(OC(=O)c3ccccc3)nc12`: the cytotoxicity at 10 µM amounted to 0.64%. On to `CCN1CCCC(O)(c2nc(C)c(CCOc3ccc(F)cc3)s2)CC1` (configuration not stated), for which the cytotoxicity at 10 µM is -22.4%.

As for `CNc1nc2c(s1)C(=O)CN(C(=O)NCCc1ccccc1)C2`, the cytotoxicity at 10 µM is -7.38%. Turning to `Cc1cc(CN(C)CC2CCCN(CCc3ccc(Cl)cc3)C2)[nH]n1` (configuration not stated), the cytotoxicity at 10 µM was -12.5%.

`O=C(CNc1cc(F)ccc1OC(F)F)NCC(F)(F)F`: the cytotoxicity at 10 µM was -2.79%.

Consider `CNC(=O)N1CCC2(CC1)CN(C)Cc1cc(F)ccc12`, for which the cytotoxicity at 10 µM stood at 4.16%. Consider `Cc1nccn1CCNC(=O)C1(C)CC(c2ccccc2)=NO1` (configuration not stated), for which the cytotoxicity at 10 µM worked out at 8.46%. Turning to `CNC(=O)c1cn[nH]c1C1CCN(Cc2ccccc2OC)C1` (configuration not stated), the cytotoxicity at 10 µM worked out at 7.16%.

In the case of `CCC(C(=O)NC1CCN(S(C)(=O)=O)CC1)n1cccn1` (configuration not stated), the cytotoxicity at 10 µM was -2.42%. For `Cc1cc(CN2CCN(CC(O)c3ccc4c(c3)OCO4)CC2)no1` (configuration not stated) the value was -7.82%; for `Cc1cccc(CN2CC[C@@H]3[C@@H]2CCN3C(=O)c2cc(C)on2)n1`, -0.762%. Take `O=C(CCN1CCc2c(ncn2C2CC2)C1)NC1CCCC1`: the cytotoxicity at 10 µM was -10.1%. For `CC(C)Oc1ccccc1-c1cc(CN)ccc1F`, the cytotoxicity at 10 µM is -2.69%. Consider `CN(C)S(=O)(=O)N1CCC(c2c(C(N)=O)sc3ccccc23)C1` (configuration not stated), for which the cytotoxicity at 10 µM worked out at 4.83%.

For `O=S(=O)(c1c(F)cccc1F)N1CCCC1c1nnc2n1CCCCC2` (configuration not stated), the cytotoxicity at 10 µM worked out at 11.2%. For `Cc1cc(CN(C)c2nc(-c3ccccn3)nc3c2CCNCC3)n[nH]1`, the cytotoxicity at 10 µM was -5.48%. For `CCCNC(=O)C(C)Oc1ccc(F)cc1` (configuration not stated) the value was -3.76%. As to `O=C(NCc1ccccn1)[C@@]12CCO[C@@H]1CCN(C1CCCC1)C2`, the cytotoxicity at 10 µM is -105%.

`CC(C)Oc1ncccc1CNC(=O)c1ccco1`: the cytotoxicity at 10 µM was found to be 1.32%. On to `Fc1cnccc1CN1CCC2(CCNCC2)C1`, for which the cytotoxicity at 10 µM was -123%. As for `CC(=O)Nc1nc(C(=O)N2CCCC(c3cc(C)[nH]n3)C2)cs1` (configuration not stated), the cytotoxicity at 10 µM was -8.85%.

For the compound `CC(NC(=O)Cc1ccccc1F)C(=O)N1CCS(=O)(=O)CC1` (configuration not stated), the cytotoxicity at 10 µM stood at 8.68%. Take `Cc1ccc(NC2CCN(C(=O)CN(C)C3CC3)CC2)nn1`: the cytotoxicity at 10 µM was 4.64%. Regarding `CN(CCc1cccs1)C(=O)Nc1cccc(S(C)(=O)=O)c1`, the cytotoxicity at 10 µM is -8.77%. For the compound `O=C(NCCN1CCCCCC1=O)Nc1cccnc1-n1cccn1`, the cytotoxicity at 10 µM was -1.73%.

Turning to `CC(C)OCc1noc(C2CC=CC2)n1`, the cytotoxicity at 10 µM stood at 16.5%. In the case of `CC(C)(C)NC(=O)N1CCC(Oc2ccc(C(F)(F)F)cn2)CC1`, the cytotoxicity at 10 µM was 6.91%. With `CCCS(=O)(=O)N1C[C@@H]2CN(Cc3cccs3)CCO[C@@H]2C1`, the cytotoxicity at 10 µM was -145%. For `Cc1n[nH]c(C)c1-c1nccnc1CC1CCN(C(C)C)CC1` the value was -5.36%; for `Cn1cc(CN2CCCC23CCN(C(=O)c2cccn2C)CC3)cn1`, 2.88%; for `CC(C)c1noc(CN2CCC(C3CCCCCN3S(C)(=O)=O)CC2)n1` (configuration not stated), -2.71%. With `Cc1ccccc1CSc1nc(=O)n(CCO)c2c1CCC2` the figure was 20.6%; with `Cc1ccccc1C1CCN(CCn2cc(-c3nccn3C)nn2)C1` (configuration not stated), 4.96%. `CC(=O)N1CCCN(C(=O)NCCNc2ccccn2)CC1`: the cytotoxicity at 10 µM was -4.07%. `COC(=O)CC(NC(=O)c1cccc(N2CCCC2=O)c1)C(=O)OC` (configuration not stated): the cytotoxicity at 10 µM was -55.6%. For the compound `CNC(=O)[C@@H]1C[C@H](N)CN1Cc1cc2cc(OC)ccc2nc1O`, the cytotoxicity at 10 µM was -6.69%. As for `Cc1ccc(OCc2occc2C(=O)O)cc1`, the cytotoxicity at 10 µM is -3.76%.

In the case of `CCC[C@H]1CN(S(C)(=O)=O)C[C@@H]1NC(=O)Cc1ccc(F)cc1C`, the cytotoxicity at 10 µM is -7.13%.

As to `COC(=O)CCN1CCC(C(=O)c2cc(F)ccc2F)CC1`, the cytotoxicity at 10 µM is -11.1%. With `Cc1nc(C)n(CC2CN(c3ccc(C#N)cn3)CCO2)n1` (configuration not stated) the figure was -10.5%; with `CC(C)(C)C(=O)NCCc1ccn(-c2ccccc2)n1`, 1.76%. For `COc1cccc(CN2CCC3(CCN(c4ncc(C)cn4)CC3)C2)c1` the value was -6.5%. As to `CCn1cnnc1C1CCN(C(=O)c2c(C)oc(C)c2C)CC1`, the cytotoxicity at 10 µM came out at 5.89%. In the case of `Cc1c(Cl)cccc1S(=O)(=O)NCc1cnc(N(C)C)n1C`, the cytotoxicity at 10 µM was -6.31%. With `COc1cncc(N2CCN(Cc3ccco3)CC2)n1`, the cytotoxicity at 10 µM came out at 0.197%. In the case of `O=C(c1cnc(-c2cnccn2)s1)N1CCCC1Cn1cccn1` (configuration not stated), the cytotoxicity at 10 µM is -3.99%.

With `CNC(=O)[C@@H]1COC[C@H]2CN(C(=O)c3ccc(OC)cc3)C[C@H]21`, the cytotoxicity at 10 µM amounted to 9.48%. For the compound `CCC(=O)N1CCN(C(=O)NCCOc2ccc3c(c2)CCC3)CC1`, the cytotoxicity at 10 µM is -7.57%.

Regarding `CC(=O)N1CCC(N2CCOC[C@H]2c2nc(-c3ccncc3)c[nH]2)CC1`, the cytotoxicity at 10 µM stood at 1.58%.
